Each structure is given as a SMILES string.

Results on one compound are retold here after ChEMBL document CHEMBL1149648, “Norcantharimides, synthesis and anticancer activity: Synthesis of new norcantharidin analogues and their anticancer evaluation” (2007).

Common to all, as to format: functional
One experiment deals with A-431. Put plainly: Cytotoxicity against human A431 cells after 72 hrs by MTT assay. As to conditions: A-431, 72 h. The essentials: (§1)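 Cells were grown in DMEM with 10% FBS, bicarbonate, penicillin/streptomycin and 4 mM glutamine at 37 °C under 5% CO2. Log-phase cells were plated in duplicate at 2500–4000 cells/well. After 24 h, medium with or without agent was added (stocks in DMSO or water). Growth inhibition was read by MTT at 540 nm after 72 h continuous exposure. Values are means (SEM) of 3–6 experiments.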
For orientation: Formazan colour is commonly taken as a measure of viable cells.

In another experiment the test system is NCI-H460. Put plainly: Cytotoxicity against human H460 cells after 72 hrs by MTT assay. The note with it: NCI-H460, 72 h. The essentials:
as §1

The test system of a further experiment is HT-29. In words: Cytotoxicity against human HT29 cells after 72 hrs by MTT assay. As to conditions: HT-29, 72 h. The gist of the method: as §1
Experiment [1] is described as follows: Cytotoxicity against human SJG2 cells after 72 hrs by MTT assay. As to conditions: SJ-G2, 72 h. The gist of the method: as §1
The next experiment deals with DU-145. Put plainly: Cytotoxicity against human DU145 cells after 72 hrs by MTT assay. As to conditions: DU-145, 72 h. The essentials:
as §1

Another experiment relates to A2780. In words: Cytotoxicity against human A2780 cells after 72 hrs by MTT assay. The note with it: A2780, 72 h. The essentials: as §1
Experiment [2] can be described thus: Cytotoxicity against human BE2C cells after 72 hrs by MTT assay. The note with it: BE(2)-C. The essentials:
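Cells cultured in DMEM with 10% FBS, bicarbonate, penicillin, streptomycin and 4 mM glutamine at 37 °C, 5% CO2. Log-phase cells plated in duplicate at 2500–4000/well; test agent (DMSO stock) added 24 h later. After 72 h continuous exposure, MTT read at 540 nm; means of 3–6 experiments.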

Another experiment has as its system SW480. Put plainly: Cytotoxicity against human SW480 cells after 72 hrs by MTT assay. The note with it: SW480, 72 h. The essentials: as §1
The test system of a further experiment is MCF7. In words: Cytotoxicity against human MCF7 cells after 72 hrs by MTT assay. The note with it: MCF7, 72 h. The gist of the method:
as §1

Turning to `O=C1OC(=O)C2C3CCC(O3)C12` (centres undefined) [DEMETHYL-CANTHARIDIN], the GI50 was determined as 31 µM with A-431; 45 µM in the experiment with NCI-H460; 57 µM in the experiment on HT-29; 23 µM in experiment [1]; 28 µM in the experiment with DU-145; 38 µM in the experiment on A2780. Further, the GI50 was found to be 43 µM in experiment [2], 44 µM with SW480 and 68 µM with MCF7.

In general, GI50 refers to the concentration giving 50% growth inhibition. The low end stands for greater sensitivity of the cells, the high end for lower sensitivity of the cells.
